Experiments:
Blood [1] = assay: Biodistribution in blood of Fischer 344 rat bearing rat 9L cells at 20 uCi, iv after 60 mins; format: ADME, organism-based; conditions: in vivo, 1 h
Outline: (§1)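 Male Fischer 344 rats (200–250 g) carrying intracranial 9L gliosarcoma (5×10^4 cells implanted stereotactically, 10–12 days growth), under ketamine:xylazine anaesthesia. About 20 μCi tracer in 0.5 mL sterile saline given via tail-vein catheter. Groups of 4–5 were killed by intracardiac KCl at 15 (NMeFAMP only), 30, 60 or 120 min. Tissues were weighed and gamma-counted, decay-corrected, and reported as %ID/g, mean ± SD.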

Heart [2] = assay: Biodistribution in heart of Fischer 344 rat bearing rat 9L cells at 20 uCi, iv after 60 mins; format: ADME, organism-based; conditions: in vivo, 1 h; outline: as §1
[3] = Ratio of drug level from tumor to brain of Fischer 344 rat bearing rat 9L cells at 20 uCi, iv after 60 mins; conditions: in vivo, 1 h
Lung [4] = assay: Biodistribution in lung of Fischer 344 rat bearing rat 9L cells at 20 uCi, iv after 120 mins; format: ADME, organism-based; conditions: in vivo, 2 h; outline: as §1
Liver [5] = assay: Biodistribution in liver of Fischer 344 rat bearing rat 9L cells at 20 uCi, iv after 15 mins; format: ADME, organism-based; conditions: in vivo, 0.25 h; outline: as §1
Bone [6] = assay: Biodistribution in bone of Fischer 344 rat bearing rat 9L cells at 20 uCi, iv after 30 mins; format: ADME, organism-based, Bone element; conditions: in vivo, 0.5 h; outline: as §1
Muscle tissue [7] = assay: Biodistribution in muscle of Fischer 344 rat bearing rat 9L cells at 20 uCi, iv after 120 mins; format: ADME, organism-based; conditions: in vivo, 2 h; outline: as §1
Bone [8] = assay: Biodistribution in bone of Fischer 344 rat bearing rat 9L cells at 20 uCi, iv after 60 mins; format: ADME, organism-based, Bone element; conditions: in vivo, 1 h; outline: as §1
Heart [9] = assay: Biodistribution in heart of Fischer 344 rat bearing rat 9L cells at 20 uCi, iv after 30 mins; format: ADME, organism-based; conditions: in vivo, 0.5 h; outline: as §1
Blood [10] = assay: Biodistribution in blood of Fischer 344 rat bearing rat 9L cells at 20 uCi, iv after 120 mins; format: ADME, organism-based; conditions: in vivo, 2 h; outline: as §1
Muscle tissue [11] = assay: Biodistribution in muscle of Fischer 344 rat bearing rat 9L cells at 20 uCi, iv after 30 mins; format: ADME, organism-based; conditions: in vivo, 0.5 h; outline: as §1
Heart [12] = assay: Biodistribution in heart of Fischer 344 rat bearing rat 9L cells at 20 uCi, iv after 120 mins; format: ADME, organism-based; conditions: in vivo, 2 h; outline: as §1
Lung [13] = assay: Biodistribution in lung of Fischer 344 rat bearing rat 9L cells at 20 uCi, iv after 15 mins; format: ADME, organism-based; conditions: in vivo, 0.25 h; outline: as §1
Liver [14] = assay: Biodistribution in liver of Fischer 344 rat bearing rat 9L cells at 20 uCi, iv after 60 mins; format: ADME, organism-based; conditions: in vivo, 1 h; outline: as §1
[15] = Biodistribution in testis of Fischer 344 rat bearing rat 9L cells at 20 uCi, iv after 60 mins; format: ADME, organism-based; conditions: in vivo, 1 h; outline: as §1
Kidney [16] = assay: Biodistribution in kidney of Fischer 344 rat bearing rat 9L cells at 20 uCi, iv after 120 mins; format: ADME, organism-based; conditions: in vivo, 2 h; outline: as §1
[17] = Biodistribution in tumor of Fischer 344 rat bearing rat 9L cells at 20 uCi, iv after 30 mins; format: ADME, organism-based, Neoplasm; conditions: in vivo, 0.5 h; outline: as §1
Heart [18] = assay: Biodistribution in heart of Fischer 344 rat bearing rat 9L cells at 20 uCi, iv after 15 mins; format: ADME, organism-based; conditions: in vivo, 0.25 h; outline: as §1
Blood [19] = assay: Biodistribution in blood of Fischer 344 rat bearing rat 9L cells at 20 uCi, iv after 30 mins; format: ADME, organism-based; conditions: in vivo, 0.5 h; outline: as §1
Kidney [20] = assay: Biodistribution in kidney of Fischer 344 rat bearing rat 9L cells at 20 uCi, iv after 30 mins; format: ADME, organism-based; conditions: in vivo, 0.5 h; outline: as §1
Brain [21] = assay: Biodistribution in brain of Fischer 344 rat bearing rat 9L cells at 20 uCi, iv after 15 mins; format: ADME, organism-based; conditions: in vivo, 0.25 h; outline: as §1
Muscle tissue [22] = assay: Biodistribution in muscle of Fischer 344 rat bearing rat 9L cells at 20 uCi, iv after 15 mins; format: ADME, organism-based; conditions: in vivo, 0.25 h; outline: as §1
Spleen [23] = assay: Biodistribution in spleen of Fischer 344 rat bearing rat 9L cells at 20 uCi, iv after 30 mins; format: ADME, organism-based; conditions: in vivo, 0.5 h; outline: as §1
Liver [24] = assay: Biodistribution in liver of Fischer 344 rat bearing rat 9L cells at 20 uCi, iv after 120 mins; format: ADME, organism-based; conditions: in vivo, 2 h; outline: as §1
Pancreas [25] = assay: Biodistribution in pancreas of Fischer 344 rat bearing rat 9L cells at 20 uCi, iv after 120 mins; format: ADME, organism-based; conditions: in vivo, 2 h; outline: as §1
Spleen [26] = assay: Biodistribution in spleen of Fischer 344 rat bearing rat 9L cells at 20 uCi, iv after 60 mins; format: ADME, organism-based; conditions: in vivo, 1 h; outline: as §1
Lung [27] = assay: Biodistribution in lung of Fischer 344 rat bearing rat 9L cells at 20 uCi, iv after 30 mins; format: ADME, organism-based; conditions: in vivo, 0.5 h; outline: as §1
Kidney [28] = assay: Biodistribution in kidney of Fischer 344 rat bearing rat 9L cells at 20 uCi, iv after 60 mins; format: ADME, organism-based; conditions: in vivo, 1 h; outline: as §1
Lung [29] = assay: Biodistribution in lung of Fischer 344 rat bearing rat 9L cells at 20 uCi, iv after 60 mins; format: ADME, organism-based; conditions: in vivo, 1 h; outline: as §1
[30] = rat, in vivo, iv, 1 h
Bone [31] = assay: Biodistribution in bone of Fischer 344 rat bearing rat 9L cells at 20 uCi, iv after 15 mins; format: ADME, organism-based, Bone element; conditions: in vivo, 0.25 h; outline: as §1
[32] = Biodistribution in testis of Fischer 344 rat bearing rat 9L cells at 20 uCi, iv after 15 mins; format: ADME, organism-based; conditions: in vivo, 0.25 h; outline: as §1
[33] = rat, in vivo, iv, 1 h; remark: listed apart in the source
Blood [34] = assay: Biodistribution in blood of Fischer 344 rat bearing rat 9L cells at 20 uCi, iv after 15 mins; format: ADME, organism-based; conditions: in vivo, 0.25 h; outline: as §1
Pancreas [35] = assay: Biodistribution in pancreas of Fischer 344 rat bearing rat 9L cells at 20 uCi, iv after 15 mins; format: ADME, organism-based; conditions: in vivo, 0.25 h; outline: as §1
Brain [36] = assay: Biodistribution in brain of Fischer 344 rat bearing rat 9L cells at 20 uCi, iv after 30 mins; format: ADME, organism-based; conditions: in vivo, 0.5 h; outline: as §1
Kidney [37] = assay: Biodistribution in kidney of Fischer 344 rat bearing rat 9L cells at 20 uCi, iv after 15 mins; format: ADME, organism-based; conditions: in vivo, 0.25 h; outline: as §1
Spleen [38] = assay: Biodistribution in spleen of Fischer 344 rat bearing rat 9L cells at 20 uCi, iv after 120 mins; format: ADME, organism-based; conditions: in vivo, 2 h; outline: as §1
Bone [39] = assay: Biodistribution in bone of Fischer 344 rat bearing rat 9L cells at 20 uCi, iv after 120 mins; format: ADME, organism-based, Bone element; conditions: in vivo, 2 h; outline: as §1
Pancreas [40] = assay: Biodistribution in pancreas of Fischer 344 rat bearing rat 9L cells at 20 uCi, iv after 60 mins; format: ADME, organism-based; conditions: in vivo, 1 h; outline: as §1
[41] = Biodistribution in testis of Fischer 344 rat bearing rat 9L cells at 20 uCi, iv after 120 mins; format: ADME, organism-based; conditions: in vivo, 2 h; outline: as §1
Muscle tissue [42] = assay: Biodistribution in muscle of Fischer 344 rat bearing rat 9L cells at 20 uCi, iv after 60 mins; format: ADME, organism-based; conditions: in vivo, 1 h; outline: as §1
Pancreas [43] = assay: Biodistribution in pancreas of Fischer 344 rat bearing rat 9L cells at 20 uCi, iv after 30 mins; format: ADME, organism-based; conditions: in vivo, 0.5 h; outline: as §1
Brain [44] = assay: Biodistribution in brain of Fischer 344 rat bearing rat 9L cells at 20 uCi, iv after 15 mins; conditions: in vivo
[45] = Biodistribution in testis of Fischer 344 rat bearing rat 9L cells at 20 uCi, iv after 30 mins; format: ADME, organism-based; conditions: in vivo, 0.5 h; outline: as §1
Liver [46] = assay: Biodistribution in liver of Fischer 344 rat bearing rat 9L cells at 20 uCi, iv after 30 mins; format: ADME, organism-based; conditions: in vivo, 0.5 h; outline: as §1
Spleen [47] = assay: Biodistribution in spleen of Fischer 344 rat bearing rat 9L cells at 20 uCi, iv after 15 mins; format: ADME, organism-based; conditions: in vivo, 0.25 h; outline: as §1
[48] = Ratio of drug level from tumor to brain of Fischer 344 rat bearing rat 9L cells at 20 uCi, iv after 120 mins; format: ADME, organism-based; conditions: in vivo, 2 h

CN[C@](C)(C[18F])C(=O)O.Cl
Drug uptake (Blood [1]): 0.24 % ID/g
Drug uptake (Heart [2]): 0.31 % ID/g
Ratio [3]: 28.7
Drug uptake (Lung [4]): 0.42 % ID/g
Drug uptake (Liver [5]): 0.83 % ID/g
Drug uptake (Bone [6]): 0.32 % ID/g
Drug uptake (Muscle tissue [7]): 0.22 % ID/g
Drug uptake (Bone [8]): 0.37 % ID/g
Drug uptake (Heart [9]): 0.3 % ID/g
Drug uptake (Blood [10]): 0.14 % ID/g
Drug uptake (Muscle tissue [11]): 0.26 % ID/g
Drug uptake (Heart [12]): 0.21 % ID/g
Drug uptake (Lung [13]): 0.86 % ID/g
Drug uptake (Liver [14]): 0.88 % ID/g
Drug uptake [15]: 0.13 % ID/g
Drug uptake (Kidney [16]): 2.22 % ID/g
Ratio [17]: 30.2
Drug uptake (Heart [18]): 0.32 % ID/g
Drug uptake (Blood [19]): 0.31 % ID/g
Drug uptake (Kidney [20]): 9.48 % ID/g
Drug uptake (Brain [21]): 0.06 % ID/g
Drug uptake (Muscle tissue [22]): 0.25 % ID/g
Drug uptake (Spleen [23]): 0.51 % ID/g
Drug uptake (Liver [24]): 0.6 % ID/g
Drug uptake (Pancreas [25]): 3.78 % ID/g
Drug uptake (Spleen [26]): 0.53 % ID/g
Drug uptake (Lung [27]): 0.87 % ID/g
Drug uptake (Kidney [28]): 5.18 % ID/g
Drug uptake (Lung [29]): 0.5 % ID/g
Drug uptake [30]: 1.46 % ID/g
Drug uptake (Bone [31]): 0.46 % ID/g
Drug uptake [32]: 0.19 % ID/g
Drug uptake [33]: 0.05 % ID/g
Drug uptake (Blood [34]): 0.54 % ID/g
Drug uptake (Pancreas [35]): 3.52 % ID/g
Drug uptake (Brain [36]): 0.06 % ID/g
Drug uptake (Kidney [37]): 11.58 % ID/g
Drug uptake (Spleen [38]): 0.49 % ID/g
Drug uptake (Bone [39]): 0.25 % ID/g
Drug uptake (Pancreas [40]): 4.34 % ID/g
Drug uptake [41]: 0.08 % ID/g
Drug uptake (Muscle tissue [42]): 0.24 % ID/g
Drug uptake (Pancreas [43]): 3.4 % ID/g
Ratio (Brain [44]): 20.4
Drug uptake [45]: 0.13 % ID/g
Drug uptake (Liver [46]): 0.71 % ID/g
Drug uptake (Spleen [47]): 0.57 % ID/g
Ratio [48]: 35.4

From ChEMBL document CHEMBL1154842, “Synthesis, radiolabeling, and biological evaluation of (R)- and (S)-2-amino-3-[(18)F]fluoro-2-methylpropanoic acid (FAMP) and (R)- and (S)-3-[(18)F]fluoro-2-methyl-2-N-(methylamino)propanoic acid (NMeFAMP) as potential PET radioligands for imaging brain tumors” (J Med Chem, 2010)
